Measured values gathered from unrelated publications.
Target: Serine/threonine-protein kinase Chk2 (CHEK2, Homo sapiens, UniProt O96017)

The remaining binding of CCN1CCN(Cc2ccc(C(=O)Nc3ccc(C)c(Oc4ccc5c(c4)CC(=O)N5)c3)cc2C(F)(F)F)CC1 is reported as 100% (binding; competition with immobilised ligand; 1 µM).
COc1ccnn2ncc(-c3ccnc(N(C)C)n3)c12 has a remaining binding of 87% (binding; 1 µM).
With COc1cnc(Nc2cccc(S(N)(=O)=O)c2)nc1N1CCN(c2ccccc2)CC1 the remaining binding was 96% (binding; competition with immobilised ligand; 1 µM).
For O=C(c1ccc(Nc2ncc(Cl)c(-c3cc4ccccc4s3)n2)cc1)N1CCC(N2CCCC2)CC1, the remaining binding was 82% (binding; competition with immobilised ligand; 1 µM).
CC1CCCN1c1nccc(-c2cnn3ncccc23)n1 (stereo not drawn) gave a remaining binding of 100% (binding; 1 µM).
O=C(NCCCN1CCOCC1)c1ccc(Nc2nccc(-c3cc4ccccc4s3)n2)cc1 has a remaining binding of 79% (binding; competition with immobilised ligand; 1 µM).
For C[C@@H]1CCN(c2nccc(-c3cnn4ncccc34)n2)C1, the remaining binding was 71% (binding; 1 µM).
O=C(NCc1ncc(C(F)(F)F)cc1Cl)c1ccc2c(c1)C1(CCS(=O)(=O)CC1)[C@H](C1CC1)N2S(=O)(=O)c1ccc(F)cc1 has a remaining binding of 100% (cell-free assay; competition with immobilised ligand; 1 µM).
With NC(=O)c1nc(Nc2ccccc2)sc1NC(=O)C1CCCCC1 the remaining binding was 2.7% (cell-free assay; competition with immobilised ligand; 10 µM).
COc1cc(C(=O)N2CCC(N3CCN(C)CC3)CC2)ccc1Nc1ncc2c(n1)N(C)c1ccccc1C(=O)N2C gave a remaining binding of 66% (binding; competition with immobilised ligand; 10 µM).
CCS(=O)(=O)c1cc2cc(C[C@@](O)(CC(C)(C)c3ccc(F)cc3C(N)=O)C(F)(F)F)[nH]c2cn1 has a remaining binding of 84% (cell-free assay; competition with immobilised ligand; 1 µM).
Nc1ncc2c(n1)-c1c([nH]c3ccc(C#CC4CC4)cc13)CCCC2 has a remaining binding of 86% (binding; competition with immobilised ligand; 1 µM).
With N#Cc1ccc(Nc2ccc3[nH]c(=O)[nH]c3c2)c(Cl)c1 the remaining binding was 100% (cell-free assay; competition with immobilised ligand; 1 µM).
CN(C)c1ncc(F)c(-c2cnn3ncccc23)n1 gave a remaining binding of 100% (binding; 1 µM).
The remaining binding of O=C(Nc1c[nH]nc1C(=O)NC1CCNCC1)c1cc(F)cc(F)c1 is reported as 100% (binding; competition with immobilised ligand; 1 µM).
For COc1cccc(CNC(=O)c2nc3scc(COCc4ccc(C(=O)O)cc4)c3c(=O)[nH]2)c1, the remaining binding was 92% (cell-free assay; competition with immobilised ligand; 1 µM).
The remaining binding of C[C@@H](c1ccc(-n2cnc3c(N)ncnc32)cc1)N1CCc2nn(C)c(Cc3ccccc3)c2C1=O is reported as 100% (binding; competition with immobilised ligand; 0.1 µM).
O=C(NCCCN1CCOCC1)c1ccc(Nc2ncc(Cl)c(-c3ccc(Cl)s3)n2)cc1 gave a remaining binding of 82% (binding; competition with immobilised ligand; 1 µM).
CN(CCCC(F)(F)F)c1nccc(-c2cnn3ncccc23)n1 has a remaining binding of 99% (binding; 1 µM).
With CC(=O)c1c(NS(C)(=O)=O)c2cc(-c3ccc(Cl)cc3)c(-c3ccc(Cl)cc3Cl)nc2n(C)c1=O the remaining binding was 100% (cell-free assay; competition with immobilised ligand; 1 µM).
CN(C)c1nccc(-c2cnn3ncccc23)n1 gave a remaining binding of 100% (binding; 1 µM).
For CN(C)C(=O)Cn1cc(-c2nc(C3(c4ccc(-c5cnc(N)nc5)cc4)CC3)no2)cn1, the remaining binding was 100% (cell-free assay; competition with immobilised ligand; 1 µM).
N[C@H]1CCN(c2nccc(-c3cnn4ncccc34)n2)C1 gave a remaining binding of 98% (binding; 1 µM).
CO[C@@H](C)c1c(Nc2ccc([C@@H](N(C)C(=O)C3CCS(=O)(=O)CC3)C(F)(F)F)cc2)cnc2cc(Cl)nn12 gave a remaining binding of 100% (cell-free assay; competition with immobilised ligand; 1 µM).
